Experimental data taken from ChEMBL document CHEMBL4043283, “Discovery and Preclinical Development of IIIM-290, an Orally Active Potent Cyclin-Dependent Kinase Inhibitor” (J Med Chem, 2018).

Assays:
[1] = target: CDK2/Cyclin A2 (Homo sapiens) (UniProt P24941+P20248); assay: Inhibition of CDK2/cyclin A (unknown origin) at 0.5 uM using histone H1 as substrate after 30 mins in presence of [33P]-gamma-ATP by filter binding assay relative to control; assay type: protein-complex assay
[2] = target: CDK9/cyclin T1 (Homo sapiens) (UniProt O60563+P50750); assay: Inhibition of CDK9/cyclin T1 (unknown origin) at 0.5 uM using YSPTSPSYSPTSPSYSPTSPKKK as substrate after 30 mins in presence of [33P]-gamma-ATP by filter binding assay relative to control; assay type: protein-complex assay
[3] = system: HL-60; assay: Growth inhibition of human HL60 cells at 10 uM after 48 hrs by MTT assay relative to control; assay type: functional; settings: HL-60, 48 h, read-out: GI
Method in brief: (§1)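 Single-concentration primary screen at 10 μM by MTT assay. Cells were NCI-sourced cancer lines grown in appropriate medium at 37 °C, 95% humidity, 5% CO2. Growth inhibition is expressed relative to control.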

[4] = system: PC-3; assay: Growth inhibition of human PC3 cells at 10 uM after 48 hrs by MTT assay relative to control; assay type: functional; settings: PC-3, 48 h, read-out: GI; method in brief: as §1
[5] = system: MIA PaCa-2; assay: Growth inhibition of human MIAPaCa2 cells at 10 uM after 48 hrs by MTT assay relative to control; assay type: functional; settings: MIA PaCa-2, 48 h, read-out: GI; method in brief: as §1
[6] = system: MCF7; assay: Growth inhibition of human MCF7 cells at 10 uM after 48 hrs by MTT assay relative to control; assay type: functional; settings: MCF7, 48 h, read-out: GI; method in brief: as §1
[7] = system: Caco-2; assay: Growth inhibition of human Caco2 cells at 10 uM after 48 hrs by MTT assay relative to control; assay type: functional; settings: Caco-2, 48 h, read-out: GI; method in brief: as §1
[8] = target: CDK2/Cyclin A2 (Homo sapiens, UniProt P24941); assay: Inhibition of CDK2/cyclin A (unknown origin) using histone H1 as substrate after 30 mins in presence of [33P]-gamma-ATP by filter binding assay; assay type: protein-complex assay
[9] = target: CDK9/cyclin T1 (Homo sapiens, UniProt P50750); assay: Inhibition of CDK9/cyclin T1 (unknown origin) using YSPTSPSYSPTSPSYSPTSPKKK as substrate after 30 mins in presence of [33P]-gamma-ATP by filter binding assay; assay type: protein-complex assay
[10] = system: HL-60; assay: Growth inhibition of human HL60 cells after 48 hrs by MTT assay; assay type: functional; settings: HL-60, 48 h
Method in brief: (§2)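 Cancer cell lines sourced from the National Cancer Institute (USA). Cells kept in appropriate growth medium at 37 °C, 95% humidity, 5% CO2. Antiproliferation read by tetrazolium (MTT) assay. GI50 values were determined only for compounds selected after an initial single-concentration screen.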

[11] = system: PC-3; assay: Growth inhibition of human PC3 cells after 48 hrs by MTT assay; assay type: functional; settings: PC-3, 48 h; method in brief: as §2
[12] = system: MIA PaCa-2; assay: Growth inhibition of human MIAPaCa2 cells after 48 hrs by MTT assay; assay type: functional; settings: MIA PaCa-2, 48 h; method in brief: as §2
[13] = system: MCF7; assay: Growth inhibition of human MCF7 cells after 48 hrs by MTT assay; assay type: functional; settings: MCF7, 48 h; method in brief: as §2
[14] = system: Caco-2; assay: Growth inhibition of human Caco2 cells after 48 hrs by MTT assay; assay type: functional; settings: Caco-2, 48 h; method in brief: as §2
[15] = species on record: Homo sapiens; assay: Selectivity ratio of IC50 for CDK2/cyclin A (unknown origin) to IC50 for CDK9/cyclin T1 (unknown origin)

CDK9/cyclin T1, sequence (O60563 whole entry): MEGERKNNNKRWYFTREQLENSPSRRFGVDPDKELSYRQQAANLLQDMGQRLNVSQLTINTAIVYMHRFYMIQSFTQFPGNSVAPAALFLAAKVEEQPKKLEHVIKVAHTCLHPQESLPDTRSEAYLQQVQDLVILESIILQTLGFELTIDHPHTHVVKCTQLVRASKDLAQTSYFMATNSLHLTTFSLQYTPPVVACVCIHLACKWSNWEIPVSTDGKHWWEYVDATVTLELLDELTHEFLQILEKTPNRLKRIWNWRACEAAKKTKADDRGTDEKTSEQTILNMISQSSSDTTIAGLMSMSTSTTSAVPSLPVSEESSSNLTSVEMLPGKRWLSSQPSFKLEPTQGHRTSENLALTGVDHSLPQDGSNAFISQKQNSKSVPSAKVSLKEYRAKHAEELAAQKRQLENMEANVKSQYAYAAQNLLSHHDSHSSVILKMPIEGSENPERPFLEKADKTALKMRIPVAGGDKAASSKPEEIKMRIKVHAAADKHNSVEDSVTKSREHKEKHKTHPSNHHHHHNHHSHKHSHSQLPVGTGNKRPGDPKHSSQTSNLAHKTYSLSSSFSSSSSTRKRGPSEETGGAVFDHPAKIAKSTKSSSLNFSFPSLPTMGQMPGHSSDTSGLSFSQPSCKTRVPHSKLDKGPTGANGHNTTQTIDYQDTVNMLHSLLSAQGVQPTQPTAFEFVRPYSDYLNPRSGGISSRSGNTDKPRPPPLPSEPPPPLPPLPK
CDK9/cyclin T1, sequence (P50750 whole entry): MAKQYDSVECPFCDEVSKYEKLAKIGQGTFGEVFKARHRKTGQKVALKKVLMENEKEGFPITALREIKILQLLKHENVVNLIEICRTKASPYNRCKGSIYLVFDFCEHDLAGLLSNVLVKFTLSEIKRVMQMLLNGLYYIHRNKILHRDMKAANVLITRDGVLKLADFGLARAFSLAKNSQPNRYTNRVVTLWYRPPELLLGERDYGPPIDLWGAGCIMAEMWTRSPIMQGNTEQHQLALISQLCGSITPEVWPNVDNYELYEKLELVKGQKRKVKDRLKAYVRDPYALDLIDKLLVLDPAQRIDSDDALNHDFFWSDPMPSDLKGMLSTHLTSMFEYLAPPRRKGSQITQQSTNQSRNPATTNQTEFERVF

Structure (SMILES)	inhibition [1] [%]	inhibition [2] [%]	inhibition of growth at 10 µM [3] [%]	inhibition of growth at 10 µM [4] [%]	inhibition of growth at 10 µM [5] [%]	inhibition of growth at 10 µM [6] [%]	inhibition of growth at 10 µM [7] [%]	IC50 [8] [µM]	IC50 [9] [µM]	GI50 [10] [µM]	GI50 [11] [µM]	GI50 [12] [µM]	GI50 [13] [µM]	GI50 [14] [µM]	Ratio IC50 [15]
CN1CC[C@H](c2c(O)cc(O)c3c(=O)cc(/C=C/c4cccc(F)c4)oc23)[C@H](O)C1	53	88	60	67	67	83	61	0.466	0.029	8	7	2	3	8	–
CN1CC[C@H](c2c(O)cc(O)c3c(=O)cc(/C=C/c4ccccc4)oc23)[C@H](O)C1	5.2	66	91	10	87	8	72	0.925	0.066	1	58	2	31	3.7	–
CN1CC[C@H](c2c(O)cc(O)c3c(=O)cc(/C=C/c4c5ccccc5cc5ccccc45)oc23)[C@H](O)C1	43	80	78	75	77	78	44	1.8	0.35	4	> 100	4	5	4	–
CN1CC[C@H](c2c(O)cc(O)c3c(=O)cc(/C=C/c4ccc(Cl)cc4)oc23)[C@H](O)C1	2	71	58	12	88	10	70	3.3	0.31	8	31	2	49	5.6	10
CN1CC[C@H](c2c(O)cc(O)c3c(=O)cc(/C=C/c4ccccc4F)oc23)[C@H](O)C1	9	60	62	25	60	62	68	1.52	0.26	8	20	3	8	7	–
CN1CC[C@H](c2c(O)cc(O)c3c(=O)cc(/C=C/c4ccccc4Cl)oc23)[C@H](O)C1	10	75	61	22	59	63	65	1.41	0.16	9	17	8	9	9	10
Cc1cc(=O)c2c(O)c(CN3CCN(C)CC3)c(O)c([C@H]3CCN(C)C[C@H]3O)c2o1	0	2	15	0	6	10	30	–	–	–	–	–	–	–	–
Cc1cc(=O)c2c(O)cc(O)c([C@H]3CCN(C)C[C@H]3O)c2o1 [ROHITUKINE]	–	–	83	33	2	15	12	–	–	10	19	19	28	25	–
Cc1oc2c([C@H]3CCN(C)C[C@H]3O)c(O)cc(O)c2c(=O)c1C(O)c1c(F)cccc1Cl (stereo partly specified)	0	0	49	0	41	41	18	–	–	–	–	–	–	–	–
Cc1cc(=O)c2c(O)cc(O)c([C@H]3CCN(C)C[C@H]3OC(=O)c3ccco3)c2o1	10	0	22	23	13	20	33	–	–	–	–	–	–	–	–
Cc1oc2c([C@H]3CCN(C)C[C@H]3O)c(O)cc(O)c2c(=O)c1C(O)c1c(Cl)cccc1Cl (stereo partly specified)	0	0	14	0	0	33	24	–	–	–	–	–	–	–	–
Cc1oc2c([C@H]3CCN(C)C[C@H]3O)c(O)cc(O)c2c(=O)c1C(O)c1ccc([N+](=O)[O-])cc1 (stereo partly specified)	6	8	0	24	2	4	5	–	–	–	–	–	–	–	–
Cc1cc(=O)c2c(O)c(CN3CCN(C(=O)OC(C)(C)C)CC3)c(O)c([C@H]3CCN(C)C[C@H]3O)c2o1	2	0	13	1	6	16	21	–	–	–	–	–	–	–	–
CCCCCCCCCC/C=C/c1c(C)oc2c([C@H]3CCN(C)C[C@H]3O)c(O)cc(O)c2c1=O	5	11	9	0	4	7	10	–	–	–	–	–	–	–	–
Cc1oc2c([C@H]3CCN(C)C[C@H]3O)c(O)cc(O)c2c(=O)c1C(O)c1cc(F)cc(F)c1 (stereo partly specified)	2	10	30	0	6	25	10	–	–	–	–	–	–	–	–
CCOC(=O)N1CCN(Cc2c(O)c([C@H]3CCN(C)C[C@H]3O)c3oc(C)cc(=O)c3c2O)CC1	5	0	16	1	4	31	18	–	–	–	–	–	–	–	–
Cc1oc2c([C@H]3CCN(C)C[C@H]3O)c(O)cc(O)c2c(=O)c1C(O)c1cccc(Cl)c1 (stereo partly specified)	0	4	22	31	2	5	4	–	–	–	–	–	–	–	–
Cc1cc(=O)c2c(O)c(CN3CCCC3)c(O)c([C@H]3CCN(C)C[C@H]3O)c2o1	7	5	38	10	28	12	22	–	–	–	–	–	–	–	–
Cc1cc(=O)c2c(O)cc(OCc3ccco3)c([C@H]3CCN(C)C[C@H]3O)c2o1	7	8	32	14	7	6	17	–	–	–	–	–	–	–	–
Cc1cc(=O)c2c(O)c(CN3CCCC3CO)c(O)c([C@H]3CCN(C)C[C@H]3O)c2o1 (stereo partly specified)	0	5	33	15	13	22	19	–	–	–	–	–	–	–	–
Cc1cc(=O)c2c(O)c(CN(C)CC(=O)O)c(O)c([C@H]3CCN(C)C[C@H]3O)c2o1	0	0	23	20	16	27	18	–	–	–	–	–	–	–	–
Cc1cc(=O)c2c(O)c(CN3CC(O)CC3C(=O)O)c(O)c([C@H]3CCN(C)C[C@H]3O)c2o1 (stereo partly specified)	10	8	28	0	23	25	19	–	–	–	–	–	–	–	–
